Measurements pooled from the literature.
Compare with care: the assays were run in different laboratories.

COc1cc(/C=C/C(=O)/C=C(O)/C=C/c2ccc[nH]2)ccc1O — IC50 (CHO-K1; cell growth or viability, MTT; 72 h): 24.1 µM
Cc1cc(Nc2ccc(C(=O)N/N=C/c3ccnc(Cl)c3)cc2)c2cccc(O)c2n1 — inhibition (SMMC-7721; cell growth or viability, MTT; 20 µM): 19.8%
COc1cc(/C=C/C(=O)/C=C(O)/C=C/c2cccc3cnccc23)ccc1O — IC50 (CHO-K1; cell growth or viability, MTT; 72 h): 7.6 µM
C=CC(=O)N1CCC[C@@H](n2nc(-c3ccc(Oc4ccccc4)cc3)c3c(N)ncnc32)C1 — GI50 (BCWM1; cell growth or viability; 48 h): 0.57 µM
CC(C)C[C@H](NC(=O)[C@H](Cc1ccccc1)NC(=O)c1cnccn1)B(O)O — IC50 (COR-L279; cell growth or viability, ATP luminescence): 0.0076 µM
Clc1ccc(-c2nc3ccccc3[nH]2)cc1Cl — IC50 (human Rhabdomyosarcoma cell; cell growth or viability, MTT; 48 h): 10.4 µM
O=C(/C=C(O)/C=C/c1ccc[nH]1)/C=C/c1c[nH]c2ccccc12 — IC50 (CHO-K1; cell growth or viability, SRB; 72 h): 9.64 µM
COc1ccc(-c2ccc(/C(C)=N/O)c(O)c2Cl)cc1 — viability (NCI-H1299; cell growth or viability, MTT; 30 µM, 48 h): 73%
CCn1cc(-c2cccc(C(F)(F)F)c2)c2sc(C(=N)NC3CCS(=O)(=O)CC3)cc2c1=O — EC50 (HL-60; cell growth or viability; 7 days): 433 nM
Cc1cc(Nc2ccc(C(=O)N/N=C/c3ccc(C)s3)cc2)c2cccc(O)c2n1 — inhibition (SMMC-7721; cell growth or viability, MTT; 20 µM): 25.1%
C[C@@H](Oc1cc(-c2cnn(C3CCNCC3)c2)cnc1N)c1c(Cl)ccc(F)c1Cl — inhibition (NCI-H3122; cell growth or viability, MTT; 0.2 µg/mL, 72 h): 52.9%
Fc1cccc(Cl)c1-c1nc2ccccc2[nH]1 — IC50 (human Rhabdomyosarcoma cell; cell growth or viability, MTT; 48 h): > 100 µM
Cc1ccc(NC(=O)NCc2ccc3c(c2)CN(C2CCC(=O)NC2=O)C3=O)cc1Cl (stereo not shown) — EC50 (MHHCALL4; cell growth or viability, ATP luminescence): 0.0019 nM
Cn1nnc2c(C(N)=O)ncn2c1=O — EC50 (MKN-45; cell growth or viability): 491000 nM
C/C(=N\O)c1ccc(-c2ccc(OC(F)(F)F)cc2)c(Cl)c1O — viability (NCI-H1299; cell growth or viability, MTT; 30 µM, 48 h): 106%
O=C1CCC(N2Cc3cc(CNC(=O)C(F)(F)c4ccc(Cl)cc4)ccc3C2=O)C(=O)N1 (stereo not shown) — EC50 (MHHCALL4; cell growth or viability, ATP luminescence): 4.13 nM
CS(=O)(=O)CCNCc1ccc(-c2ccc3ncnc(Nc4ccc(OCc5cccc(F)c5)c(Cl)c4)c3c2)o1 — EC50 (NCI-H1299; cell growth or viability, MTT; 72 h): 41000 nM
COc1cc(Nc2nccc(-c3cnn4nc(OC)ccc34)n2)cc(C(F)(F)F)c1 — IC50 (OV56; cell growth or viability, ATP luminescence): 1.4 µM
COc1ccc(/C=N/NC(=O)c2ccc(Nc3cc(C)nc4c(O)cccc34)cc2)cc1O — inhibition (SMMC-7721; cell growth or viability, MTT; 20 µM): 30.3%
COc1cc(/C=C/c2cc(/C=C/c3cccnc3)[nH]n2)ccc1O — IC50 (CHO-K1; cell growth or viability, MTT; 72 h): 13.2 µM
N#C[Se]CCOc1ccccc1Oc1ccccc1 — CC50 (Vero; cell growth or viability; 72 h): > 20 µM
C=C(F)C(=O)N1CCN(c2nc(OC[C@@H]3CCCN3C)nc3c2CCN(c2cccc4cccc(Cl)c24)C3)C[C@@H]1CC#N — GI50 (NCI-H1437; cell growth or viability, ATP luminescence; 5 days): 2.22 µM
COc1cc(/C=C/C(=O)/C=C(O)/C=C/c2ccnc3ccccc23)ccc1O — IC50 (CHO-K1; cell growth or viability, SRB; 72 h): 19.3 µM
COc1ccc(-c2ccc(/C(C)=N/O)c(O)c2Cl)cc1Cl — viability (NCI-H1299; cell growth or viability, MTT; 30 µM, 48 h): 65%
O=C(Cn1ccnc1[N+](=O)[O-])NCc1ccccc1 — CC50 (Vero; cell growth or viability; 72 h): > 10 µM
C/C(=N\O)c1ccc(-c2ccc(C(F)(F)F)cc2)c(Cl)c1O — viability (NCI-H1299; cell growth or viability, MTT; 30 µM, 48 h): 89%
c1ccc2c(-c3nc4ccccc4[nH]3)c3ccccc3cc2c1 — IC50 (human Rhabdomyosarcoma cell; cell growth or viability, MTT; 48 h): 7.66 µM
C=CC(=O)N1CCN(c2nc(=O)n(-c3c(C)ccnc3C(C)C)c3nc(-c4c(O)cccc4F)c(F)cc23)[C@@H](C)C1 — GI50 (NCI-H1437; cell growth or viability, ATP luminescence; 5 days): > 10 µM
Cc1ccc2nc(-c3cc(Br)ccc3O)[nH]c2c1 — IC50 (human Rhabdomyosarcoma cell; cell growth or viability, MTT; 48 h): 10.4 µM
Cc1cc(Nc2ncc(Cl)c(Nc3ccccc3S(=O)(=O)C(C)C)n2)c(OC(C)C)cc1C1CCNCC1 — inhibition (NCI-H3122; cell growth or viability, MTT; 0.08 µg/mL, 72 h): 64.2%
CC(=O)c1cccc(N=Nc2c(C(=O)O)cc(O)c(O)c2O)c1 — inhibition (RAW264.7; TNF-α release, inhibitor, ELISA; 10 µM, LPS-stimulated): 48%
Cc1ccc2nc(-c3c4ccccc4cc4ccccc34)[nH]c2c1 — IC50 (human Rhabdomyosarcoma cell; cell growth or viability, MTT; 48 h): 27 µM
FC(F)(F)SCCOc1ccc(Oc2ccccc2)cc1 — CC50 (Vero; cell growth or viability; 72 h): > 20 µM
c1cncc(-c2nc3ccccc3[nH]2)c1 — IC50 (human Rhabdomyosarcoma cell; cell growth or viability, MTT; 48 h): 87.7 µM
Cc1ccc(/C=N/NC(=O)c2ccc(Nc3cc(C)nc4c(O)cccc34)cc2)cc1 — inhibition (SMMC-7721; cell growth or viability, MTT; 20 µM): 50.8%
Cc1cc2c(cc1N1C(=O)c3cccc4c(CCCO)ccc(c34)C1=O)n(C)c(=O)n2C (racemic) — GI50 (CHL-1; cell growth or viability, resazurin): 7.4 µM
Clc1ccc(Cn2c(-c3ccc(Cl)cc3)nc3ccccc32)cc1 — IC50 (human Rhabdomyosarcoma cell; cell growth or viability, MTT): 9.67 µM
Cc1cc(Nc2ccc(C(=O)N/N=C/c3ccccc3)cc2)c2cccc(O)c2n1 — inhibition (SMMC-7721; cell growth or viability, MTT; 20 µM): 28.5%
CC(=O)c1c(C)c2cnc(Nc3ccc(N4CCNCC4)cn3)nc2n(C2CCCC2)c1=O — GI50 (HCC70; cell growth or viability, resazurin): > 5 µM
Cc1cc(Nc2ccc(C(=O)N/N=C/C3CCCCC3)cc2)c2cccc(O)c2n1 — inhibition (SMMC-7721; cell growth or viability, MTT; 20 µM): 26.3%
COc1ccc(-c2nc3ccc(C)cc3[nH]2)cc1O — IC50 (human Rhabdomyosarcoma cell; cell growth or viability, MTT; 48 h): 48.7 µM
C/C(=N\O)c1ccc(-c2cccc(OC(F)(F)F)c2)c(Cl)c1O — viability (NCI-H1299; cell growth or viability, MTT; 30 µM, 48 h): 83%
Cc1cc(Nc2ccc(C(=O)N/N=C/c3ccc[nH]3)cc2)c2cccc(O)c2n1 — inhibition (SMMC-7721; cell growth or viability, MTT; 20 µM): 16.1%
